The results in this text go back to PMC10653054 (ACS Omega, 2023).

Each structure is given as a SMILES string.

This assay relates to normal human dermal fibroblast (HDF) cells. Kind of assay: MTT cytotoxicity assay, normal HDF cells. It is filed as cell-based. The settings on record: 48 h, read-out: In vitro antiproliferative effects (IC50) HDF. Summed up:
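Cells came from the National Cell Bank of Iran and were grown in RPMI-1640 or DMEM with 10% FBS at 37 °C, 5% CO2 and 100% humidity. Test compounds in 0.1% DMSO (n = 3) were incubated 48 h, then MTT for 3 h, with formazan OD read at 570 nm. Controls were 0.1% DMSO (negative) and etoposide (positive). IC50 came from dose–response curves, mean ± SE of at least three independent experiments.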
For orientation: Formazan colour is commonly taken as a measure of viable cells.
Take `COC(=O)c1c(-c2ccccc2)c2n(c1C(=O)OC)CCn1cccc1-2` [5a, Dimethyl-1-phenyl-5,6-dihydrodipyrrolo[1,2-a:2′,1′-c]pyrazine-2,3-dicarboxylate]: the IC50 – broadly, the concentration that inhibits the measured activity by half – is greater than 100 µM.
With `COC(=O)c1c(-c2ccccc2O)c2n(c1C(=O)OC)CCn1cccc1-2` [5b, Dimethyl-1-(2-hydroxyphenyl)-5,6-dihydrodipyrrolo[1,2-a:2′,1′-c]pyrazine-2,3-dicarboxylate], the IC50 is greater than 100 µM.
For the compound `COC(=O)c1c(-c2cccc(O)c2)c2n(c1C(=O)OC)CCn1cccc1-2` [5c, Dimethyl-1-(3-hydroxyphenyl)-5,6-dihydrodipyrrolo[1,2-a:2′,1′-c]pyrazine-2,3-dicarboxylate], the IC50 is greater than 100 µM.
In the case of `COC(=O)c1c(-c2ccccc2C)c2n(c1C(=O)OC)CCn1cccc1-2` [5d, Dimethyl-1-(2-tolyl)-5,6-dihydrodipyrrolo[1,2-a:2′,1′-c]pyrazine-2,3-dicarboxylate], the IC50 was greater than 100 µM.
Consider `COC(=O)c1c(-c2cccc(C)c2)c2n(c1C(=O)OC)CCn1cccc1-2` [5e, Dimethyl-1-(3-tolyl)-5,6-dihydrodipyrrolo[1,2-a:2′,1′-c]pyrazine-2,3-dicarboxylate], for which the IC50 is greater than 100 µM.
On to `COC(=O)c1c(-c2ccc(C)cc2)c2n(c1C(=O)OC)CCn1cccc1-2` [5f, Dimethyl-1-(4-tolyl)-5,6-dihydrodipyrrolo[1,2-a:2′,1′-c]pyrazine-2,3-dicarboxylate], for which the IC50 is greater than 100 µM.
For the compound `COC(=O)c1c(-c2cccc(OC)c2)c2n(c1C(=O)OC)CCn1cccc1-2` [5g, Dimethyl-1-(3-methoxyphenyl)-5,6-dihydrodipyrrolo[1,2-a:2′,1′-c]pyrazine-2,3-dicarboxylate], the IC50 is greater than 100 µM.
In the case of `COC(=O)c1c(-c2ccc(OC)cc2)c2n(c1C(=O)OC)CCn1cccc1-2` [5h, Dimethyl-1-(4-methoxyphenyl)-5,6-dihydrodipyrrolo[1,2-a:2′,1′-c]pyrazine-2,3-dicarboxylate] it was greater than 100 µM; in that of `COC(=O)c1c(-c2ccccc2F)c2n(c1C(=O)OC)CCn1cccc1-2` [5i, Dimethyl-1-(2-fluorophenyl)-5,6-dihydrodipyrrolo[1,2-a:2′,1′-c]pyrazine-2,3-dicarboxylate], greater than 100 µM.
Turning to `COC(=O)c1c(-c2ccc(F)cc2)c2n(c1C(=O)OC)CCn1cccc1-2` [5j, Dimethyl-1-(4-fluorophenyl)-5,6-dihydrodipyrrolo[1,2-a:2′,1′-c]pyrazine-2,3-dicarboxylate], the IC50 is greater than 100 µM.
In the case of `COC(=O)c1c(-c2cccc(Cl)c2)c2n(c1C(=O)OC)CCn1cccc1-2` [5k, Dimethyl-1-(3-chlorophenyl)-5,6-dihydrodipyrrolo[1,2-a:2′,1′-c]pyrazine-2,3-dicarboxylate] it was greater than 100 µM.
Turning to `COC(=O)c1c(-c2ccc(Cl)cc2)c2n(c1C(=O)OC)CCn1cccc1-2` [5l, Dimethyl-1-(4-chlorophenyl)-5,6-dihydrodipyrrolo[1,2-a:2′,1′-c]pyrazine-2,3-dicarboxylate], the IC50 was greater than 100 µM.
In the case of `COC(=O)c1c(-c2cccc(Br)c2)c2n(c1C(=O)OC)CCn1cccc1-2` [5m, Dimethyl-1-(3-bromophenyl)-5,6-dihydrodipyrrolo[1,2-a:2′,1′-c]pyrazine-2,3-dicarboxylate], the IC50 is greater than 100 µM.
In the case of `COC(=O)c1c(-c2ccc(Br)cc2)c2n(c1C(=O)OC)CCn1cccc1-2` [5n, Dimethyl-1-(4-bromophenyl)-5,6-dihydrodipyrrolo[1,2-a:2′,1′-c]pyrazine-2,3-dicarboxylate] it was greater than 100 µM.
Consider `COC(=O)c1c(-c2cccc([N+](=O)[O-])c2)c2n(c1C(=O)OC)CCn1cccc1-2` [5o, Dimethyl-1-(3-nitrophenyl)-5,6-dihydrodipyrrolo[1,2-a:2′,1′-c]pyrazine-2,3-dicarboxylate], for which the IC50 is greater than 100 µM.
On to `COC(=O)c1c(-c2ccc([N+](=O)[O-])cc2)c2n(c1C(=O)OC)CCn1cccc1-2` [5p, Dimethyl-1-(4-nitrophenyl)-5,6-dihydrodipyrrolo[1,2-a:2′,1′-c]pyrazine-2,3-dicarboxylate], for which the IC50 was greater than 100 µM.
For `COC(=O)c1c(-c2ccc(O)c(OC)c2)c2n(c1C(=O)OC)CCn1cccc1-2` [5q, Dimethyl-1-(4-hydroxy-3-methoxyphenyl)-5,6-dihydrodipyrrolo[1,2-a:2′,1′-c]pyrazine-2,3-dicarboxylate], the IC50 was greater than 100 µM.
Consider `COC(=O)c1c(-c2ccc(Cl)cc2Cl)c2n(c1C(=O)OC)CCn1cccc1-2` [5r, Dimethyl-1-(2,4-dichlorophenyl)-5,6-dihydrodipyrrolo[1,2-a:2′,1′-c]pyrazine-2,3-dicarboxylate], for which the IC50 was greater than 100 µM.
Turning to `COC(=O)c1c(-c2cc(OC)c(OC)c(OC)c2)c2n(c1C(=O)OC)CCn1cccc1-2` [5s, Dimethyl-1-(3,4,5-trimethoxyphenyl)-5,6-dihydrodipyrrolo[1,2-a:2′,1′-c]pyrazine-2,3-dicarboxylate], the IC50 was greater than 100 µM.
Take `O=c1[nH]nc(O)c2c(-c3ccccc3)c3n(c12)CCn1cccc1-3` [7a, 11-Hydroxy-12-phenyl-5,6-dihydropyrrolo[2″,1″:3′,4′]pyrazino[1′,2′:1,5]pyrrolo[2,3-d] pyridazin-8(9H)-one]: the half-inhibitory concentration (IC50) was greater than 100 µM.
`O=c1[nH]nc(O)c2c(-c3cccc(O)c3)c3n(c12)CCn1cccc1-3` [7b, 11-Hydroxy-12-(3-hydroxyphenyl)-5,6-dihydropyrrolo[2″,1″:3′,4′]pyrazino[1′,2′:1,5] pyrrolo[2,3-d]pyridazin-8(9H)-one]: the IC50 is greater than 100 µM.
In the case of `Cc1ccccc1-c1c2n(c3c(=O)[nH]nc(O)c13)CCn1cccc1-2` [7c, 11-Hydroxy-12-(o-tolyl)-5,6-dihydropyrrolo[2″,1″:3′,4′]pyrazino[1′,2′:1,5]pyrrolo[2,3-d] pyridazin-8(9H)-one] it was greater than 100 µM; in that of `Cc1cccc(-c2c3n(c4c(=O)[nH]nc(O)c24)CCn2cccc2-3)c1` [7d, 11-Hydroxy-12-(m-tolyl)-5,6-dihydropyrrolo[2″,1″:3′,4′]pyrazino[1′,2′:1,5]pyrrolo[2,3-d] pyridazin-8(9H)-one], greater than 100 µM.
Take `Cc1ccc(-c2c3n(c4c(=O)[nH]nc(O)c24)CCn2cccc2-3)cc1` [7e, 11-Hydroxy-12-(p-tolyl)-5,6-dihydropyrrolo[2″,1″:3′,4′]pyrazino[1′,2′:1,5]pyrrolo[2,3-d] pyridazin-8(9H)-one]: the IC50 was greater than 100 µM.
Take `COc1cccc(-c2c3n(c4c(=O)[nH]nc(O)c24)CCn2cccc2-3)c1` [7f, 11-Hydroxy-12-(3-methoxyphenyl)-5,6-dihydropyrrolo[2″,1″:3′,4′]pyrazino[1′,2′:1,5] pyrrolo[2,3-d]pyridazin-8(9H)-one]: the IC50 is greater than 100 µM.
As for `COc1ccc(-c2c3n(c4c(=O)[nH]nc(O)c24)CCn2cccc2-3)cc1` [7g, 11-Hydroxy-12-(4-methoxyphenyl)-5,6-dihydropyrrolo[2″,1″:3′,4′]pyrazino[1′,2′:1,5] pyrrolo[2,3-d]pyridazin-8(9H)-one], the IC50 is greater than 100 µM.
As for `O=c1[nH]nc(O)c2c(-c3ccc(F)cc3)c3n(c12)CCn1cccc1-3` [7h, 12-(4-Fluorophenyl)-11-hydroxy-5,6-dihydropyrrolo[2″,1″:3′,4′]pyrazino[1′,2′:1,5] pyrrolo[2,3-d]pyridazin-8(9H)-one], the IC50 was greater than 100 µM.
Consider `O=c1[nH]nc(O)c2c(-c3cccc(Cl)c3)c3n(c12)CCn1cccc1-3` [7i, 12-(3-Chlorophenyl)-11-hydroxy-5,6-dihydropyrrolo[2″,1″:3′,4′]pyrazino[1′,2′:1,5]pyrrolo [2,3-d]pyridazin-8(9H)-one], for which the IC50 was greater than 100 µM.
For the compound `O=c1[nH]nc(O)c2c(-c3ccc(Cl)cc3)c3n(c12)CCn1cccc1-3` [7j, 12-(4-Chlorophenyl)-11-hydroxy-5,6-dihydropyrrolo[2″,1″:3′,4′]pyrazino[1′,2′:1,5] pyrrolo[2,3-d]pyridazin-8(9H)-one], the IC50 was greater than 100 µM.
As for `O=c1[nH]nc(O)c2c(-c3cccc(Br)c3)c3n(c12)CCn1cccc1-3` [7k, 12-(3-Bromophenyl)-11-hydroxy-5,6-dihydropyrrolo[2″,1″:3′,4′]pyrazino[1′,2′:1,5]pyrrolo [2,3-d]pyridazin-8(9H)-one], the IC50 was greater than 100 µM.
`O=c1[nH]nc(O)c2c(-c3ccc(Br)cc3)c3n(c12)CCn1cccc1-3` [7l, 12-(4-Bromophenyl)-11-hydroxy-5,6-dihydropyrrolo[2″,1″:3′,4′]pyrazino[1′,2′:1,5] pyrrolo[2,3-d]pyridazin-8(9H)-one]: the IC50 was greater than 100 µM.
In the case of `O=c1[nH]nc(O)c2c(-c3ccc([N+](=O)[O-])cc3)c3n(c12)CCn1cccc1-3` [7n, 11-Hydroxy-12-(4-nitrophenyl)-5,6-dihydropyrrolo[2″,1″:3′,4′]pyrazino[1′,2′:1,5] pyrrolo[2,3-d]pyridazin-8(9H)-one] it was greater than 100 µM; in that of `COc1cc(-c2c3n(c4c(=O)[nH]nc(O)c24)CCn2cccc2-3)ccc1O` [7o, 11-Hydroxy-12-(4-hydroxy-3-methoxyphenyl)-5,6-dihydropyrrolo[2″,1″:3′,4′]pyrazino [1′,2′:1,5]pyrrolo[2,3-d]pyridazin-8(9H)-one], greater than 100 µM; in that of `O=c1[nH]nc(O)c2c(-c3ccc(Cl)cc3Cl)c3n(c12)CCn1cccc1-3` [7p, 12-(2,4-Dichlorophenyl)-11-hydroxy-5,6-dihydropyrrolo[2″,1″:3′,4′]pyrazino [1′,2′:1,5]pyrrolo[2,3-d]pyridazin-8(9H)-one], greater than 100 µM.
With `COc1cc(-c2c3n(c4c(=O)[nH]nc(O)c24)CCn2cccc2-3)cc(OC)c1OC` [7q, 11-Hydroxy-12-(3,4,5-trimethoxyphenyl)-5,6-dihydropyrrolo[2″,1″:3′,4′]pyrazino [1′,2′:1,5]pyrrolo[2,3-d]pyridazin-8(9H)-one], the IC50 was greater than 100 µM.
On to `COc1cc([C@@H]2c3cc4c(cc3[C@@H](O[C@@H]3O[C@@H]5CO[C@@H](C)O[C@H]5[C@H](O)[C@H]3O)[C@H]3COC(=O)[C@H]23)OCO4)cc(OC)c1O` [etoposide, reference compound], for which the IC50 was greater than 100 µM.
